Compounds with a hit are over-represented: about 3.7% of the library has one in this group of screens.
hERG rescue: compounds protecting human hERG from proarrhythmic drug block; Q12809; CHO-hERG, FluxOR thallium flux, dofetilide IC70 present; activation (rescue from dofetilide block), less the hit threshold, % at 10 µM; hit rate 0.51% among 310,000; AID 1511;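 active = activation above the mean of controls blocked by dofetilide plus 5 SD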;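 note: thallium influx through hERG after potassium depolarization seen as dye fluorescence rise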
KCNQ1 act: human KCNQ1 channel potentiation or activation; AID 2648; CHO-K1 KCNQ1, thallium flux FluxOR fluorescence; active compounds read high; hit rate 0.35% among 310,000; B-score at 10 µM;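 active = fluorescence ratio B-score, a plate-corrected score, at least three library SD, with initial intensity B-score within 5 SD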
Target sequence (P51787 whole entry, looked up): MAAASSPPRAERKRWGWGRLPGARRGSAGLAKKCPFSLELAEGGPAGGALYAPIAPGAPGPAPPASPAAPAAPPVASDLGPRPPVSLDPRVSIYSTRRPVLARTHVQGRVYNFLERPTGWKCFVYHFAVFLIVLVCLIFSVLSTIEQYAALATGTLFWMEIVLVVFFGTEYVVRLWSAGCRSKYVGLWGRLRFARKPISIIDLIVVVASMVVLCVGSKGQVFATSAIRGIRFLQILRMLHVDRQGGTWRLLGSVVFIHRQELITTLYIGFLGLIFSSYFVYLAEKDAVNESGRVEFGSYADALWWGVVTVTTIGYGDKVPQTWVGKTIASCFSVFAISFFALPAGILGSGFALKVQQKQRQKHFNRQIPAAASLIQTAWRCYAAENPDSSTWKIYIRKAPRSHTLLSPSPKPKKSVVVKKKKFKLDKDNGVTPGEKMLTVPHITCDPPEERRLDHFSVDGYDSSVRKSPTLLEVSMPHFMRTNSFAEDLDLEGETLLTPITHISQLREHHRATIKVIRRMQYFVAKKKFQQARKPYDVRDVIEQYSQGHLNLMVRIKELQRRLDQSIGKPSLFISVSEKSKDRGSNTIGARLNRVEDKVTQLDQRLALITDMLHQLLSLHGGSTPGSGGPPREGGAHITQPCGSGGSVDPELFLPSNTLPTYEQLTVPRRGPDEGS
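assay system = CHO-K1 cells stably expressing KCNQ1 | medium = assay buffer, equal DMSO in all wells | timing = 37 °C overnight plating, 90-min dark dye load, 20-min compound pretreatment | measured by = kinetic FluxOR thallium fluorescence, 10-s 1-Hz baseline, 110-s post-stimulus read | measure = fluorescence change relative to baseline, converted to B score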
Kir21 inh: inhibitors of mouse Kir2.1 inward-rectifier potassium channel. hit rate 0.85% among 310,000. P35561. HEK293-Kir2.1, FluxOR thallium flux fluorescence; active compounds read low. B-score at 10 µM;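 active = fluorescence ratio B-score at or below minus 3 SD of library scores, with starting-brightness B-score within 2 SD, cut at about -4.2 in these data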;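 note: channel flux triggered by added potassium and thallium sulfate stimulus; B-score of peak minus minimum fluorescence over baseline after thallium stimulus; more negative B-score means stronger Kir2.1 block with less thallium influx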
KCNK9 inh: human KCNK9 channel inhibition; Q9NPC2; HEK293 KCNK9, FluxOR thallium flux fluorescence; active compounds read low; B-score at 10 µM; hit rate 1.2% among 310,000;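 active = ratio B-score over 3 SD below the library mean, with starting fluorescence within 5 SD of its mean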;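 note: negative B-score means less thallium flux so channel inhibition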
KCNK3 block: human KCNK3 channel inhibition, primary screen; hit rate 0.84% among 340,000; CHO-KCNK3 thallium flux, FluxOR fluorescence; active compounds read low; O14649; AID 602410; B-score at 10 µM;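 active = B-score under library mean minus 4 SD, starting fluorescence ratio at most library mean plus 5 SD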;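 note: more negative B-score means stronger inhibition of thallium flux through KCNK3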
KCNQ1 inh: blocks the human KCNQ1 potassium channel; CHO-K1 KCNQ1, FluxOR thallium flux fluorescence; active compounds read high; P51787; B-score at 10 µM; hit rate 1.3% among 310,000; AID 2642;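 active = compounds whose thallium flux B-score, printed positive for inhibition, exceeds three library SD while starting fluorescence stays within three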;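 note: channel opened by potassium depolarization with thallium stimulus after 20 min compound exposure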
KCNK3 confirm: confirmation of human KCNK3 two-pore domain potassium channel inhibitors; shares compounds with KCNK3 block; CHO-KCNK3 thallium flux, FluxOR fluorescence; 0% buffer, 100% carvedilol maximal block; ratio percent of control, % at 10 µM; hit rate 99% among 2,400;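 active = ratio percent of control, averaged over triplicates, above buffer control mean plus 5 SD, cut at about 64% in these data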;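 note: ratio is the fluorescence rise from min to max over baseline after thallium stimulus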
KCNK3 uninduced: KCNK3 inhibitor counter-screen hit in non-induced cells. hit rate 40% among 2,400. thallium flux ratio (lower = more inhibition) at 10 µM. AID 651747. non-induced KCNK3 parental cells, FluxOR thallium flux; active compounds read low. shares compounds with KCNK3 block;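 active = thallium flux ratio, averaged over three wells, more than 5 SD below the buffer control mean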;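 note: host cells are CHO cells without KCNK3 induction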
A number is an active result; i = inactive; nt = no result given.

SMILES	hERG rescue	KCNQ1 act	Kir21 inh	KCNK9 inh	KCNK3 block	KCNQ1 inh	KCNK3 confirm	KCNK3 uninduced
Cc1cccc(N=Cc2cc(Br)cc(Cl)c2O)c1	i	i	i	i	i	i	nt	nt
CC1CCCCN1S(=O)(=O)c1ccccc1[N+](=O)[O-] (configuration not stated)	i	i	i	i	i	i	nt	nt
O=C(CN(C1CCCCC1)C1CCCCC1)N1CCc2ccccc2C1	i	i	i	i	i	i	nt	nt
CCOC(=O)CN1C(=O)N[C@@H](c2cccs2)C(C(=O)OC)=C1C	i	i	i	i	i	i	nt	nt
Cc1ccc(S(=O)(=O)N(C)C)cc1NC(=O)COC(=O)c1c(-c2ccccc2)noc1C	i	i	i	i	-9	i	91	i
O=S(=O)(c1cccc(COc2ccc(Cl)cc2Cl)c1)N1CCOCC1	i	i	i	i	-9.9	i	122	0.16
CCOC(=O)C1=C(C)N=c2s/c(=C/c3ccc(OCC(=O)O)cc3)c(=O)n2C1c1cc(OC)c(OC)c(OC)c1 (configuration not stated)	i	i	i	i	i	i	nt	nt
COc1ccc(C(=O)NC2CCCc3ccccc32)cc1[N+](=O)[O-] (configuration not stated)	i	i	i	i	i	i	nt	nt
Cc1ccc(NC(=S)N(Cc2ccco2)C(C)c2cccs2)c(Cl)c1 (configuration not stated)	i	i	i	i	-11	i	101	i
O=C(c1cc(-c2cccc(Cl)c2)on1)N1CCCCCC1	i	i	i	i	-10.2	i	114.3	i
CSC(=NC#N)N1CCN(C(=NC#N)SC)CC1	i	i	i	i	i	i	nt	nt
CCN1CCSc2ccc(C(=O)NCc3cc(Br)ccc3OC)cc21	i	i	i	-7.01	i	i	92.0	i
CC(C)C1C(c2ccccc2)N(C)C(c2ccccc2)CC1(O)c1ccccc1 (configuration not stated)	i	i	i	i	i	i	nt	nt
CCCNC(=O)c1c(N)n(-c2cc(OC)cc(OC)c2)c2nc3ccccc3nc12	i	i	i	i	-9.2	i	125	i
Cc1ccc(C(=O)Nc2ccc(Br)c(C(F)(F)F)c2)cc1	i	i	i	i	-9.3	i	120	i
CC(C)C(=O)NCCc1nc2ccccc2n1CCc1ccccc1	i	i	i	i	i	i	nt	nt
COC(=O)c1ccc(COC(=O)c2ccc(CO)cc2)o1	i	i	i	i	i	i	nt	nt
COc1ccc(CC(=O)NCC2CCCN(Cc3ccc(SC)cc3)C2)cc1 (configuration not stated)	i	i	i	i	i	i	nt	nt
CCN(CC)CCN(C(=O)c1ccc2c(c1)CCCC2)c1nc2ccc(F)cc2s1	i	i	i	i	i	i	nt	nt
Oc1ccccc1-c1csc(-c2ccccc2)n1	i	i	i	-6.62	-9.11	i	115.3	0.139
COc1ccc(OC)c(C(=O)c2coc3ccc(O)c(CN(C)C)c23)c1	i	i	i	i	i	i	nt	nt
Cc1cccc[n+]1CCCCCCCCCC[n+]1ccccc1C	i	i	i	i	i	i	nt	nt
OC(c1ccccc1)c1nc2ccccc2[nH]1 (configuration not stated)	i	i	i	i	i	i	nt	nt
CCOc1ccc(C(=O)C(C)OC(=O)C2CCN(c3ccc(C(F)(F)F)cn3)CC2)cc1 (configuration not stated)	i	i	i	i	-9.4	8	83	0.16
COc1ccc(NC(=O)c2cc3ccccc3cc2OC)cc1	i	i	i	i	-10.6	i	111.7	i
CC(C)c1ccc(OCC(=O)Nc2ccc3oc(=O)ccc3c2)cc1	i	i	i	i	i	i	nt	nt
CCCCC(=O)Nc1cccc(-c2cn3ccccc3n2)c1	i	i	i	i	-8.7	i	121	0.13
O=C(Cc1ccccc1F)Nc1nc(-c2ccc(F)cc2)cs1	i	i	i	i	-11.1	i	126.0	i

Bioassay records as filed in PubChem BioAssay.
